The results in this text go back to ChEMBL document CHEMBL3244361, “B/C-cis- and -trans-1,3,4,9,10,10a-Hexahydro-2H-10,4a-methanoiminoethanophenanthrene (homo- and homoisomorphinan) derivatives as analgesics” (J Med Chem, 1977).

For data set [1], the system named is Mus musculus. The data set can be described thus: Analgesic activity in sc dosed mouse by hot plate assay. Type of data set: functional. In general terms: Thermal pain tests record how soon the animal reacts.
The subject of data set [2] is Rhesus monkey. The data set can be described thus: Physical dependence capacity in rhesus monkey assessed as suppression/precipitation of abstinence syndrome at 0.4 to 6.4 mg/kg. The note with it: in vivo. The data set is classed as organism-based, Macaca mulatta. Further details: dose 0.4-6.4 mg/kg. Put shortly: (§1)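 Monkey single-dose suppression test for physical dependence capacity. Abstinence signs were scored for suppression or precipitation across the dose range given in each line.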

Data set [3] has as its system Rhesus monkey. The data set can be described thus: Physical dependence capacity in rhesus monkey assessed as suppression/precipitation of abstinence syndrome at 4 mg/kg. The note with it: in vivo.
Data set [4] concerns Rhesus monkey. The data set can be described thus: Narcotic antagonist activity in morphine-dependent monkey assessed as precipitation of abstinence syndrome. Type of data set: functional, organism-based. The following applies: Macaca mulatta. In short, it runs like this:
as §1

The test system of data set [5] is Rhesus monkey. The data set can be described thus: Physical dependence capacity in rhesus monkey assessed as suppression/precipitation of abstinence syndrome at 0.5 to 1 mg/kg. The data set is classed as organism-based, Macaca mulatta. Further details: dose 0.5-1 mg/kg. The following applies: in vivo. Put shortly: as §1
The species entered for data set [6] is Mus musculus.
For data set [7], the system named is Rhesus monkey. The data set can be described thus: Physical dependence capacity in rhesus monkey assessed as suppression/precipitation of abstinence syndrome at 0.5 to 8 mg/kg. The data set is classed as organism-based, Macaca mulatta. Further details: dose 0.5-8 mg/kg. The note with it: in vivo. In short, it runs like this:
as §1

The test system of data set [8] is Rhesus monkey. The data set can be described thus: Physical dependence capacity in rhesus monkey assessed as suppression/precipitation of abstinence syndrome at 0.5 to 4 mg/kg. The data set is classed as organism-based, Macaca mulatta. Also noted: dose 0.5-4 mg/kg. The following applies: in vivo. In short, it runs like this:
as §1

The test system of data set [9] is Mus musculus. The data set can be described thus: Toxicity in mouse at 50 mg/kg, sc. The data set is classed as organism-based. Also noted: dose 50 mg/kg, route subcutaneous. The following applies: in vivo.

Broadly, the ED50 is the midpoint of the dose-response relation.

Active and inactive are the calls of the source. No cut-off for these calls is given here.

As to `COc1ccc2c(c1)[C@@]13CCCC[C@H]1[C@@H](C2)CN(C)CC3`, the ED50 in the data set on Mus musculus [1] turned out to be 3.4 mg/kg.

On to `Br.CN1CC[C@]23CCCC[C@H]2[C@@H](Cc2ccc(O)cc23)C1`, for which the Activity entry in the data set on Rhesus monkey [2] is “Non-toxic”. The ED50 in the data set with Mus musculus [1] stood at 0.8 mg/kg.

Consider `COc1ccc2c(c1)[C@@]13CCCC[C@@H]1[C@@H](C2)CN(C)CC3`, for which, in the data set with Mus musculus [1], the ED50 came out at 8.1 mg/kg.

Turning to `Br.CN1CC[C@]23CCCC[C@@H]2[C@@H](Cc2ccc(O)cc23)C1`, the Activity result in the data set with Rhesus monkey [3] is given as “Toxic”. For the same compound, the 50% effective dose (ED50) with Mus musculus [1] was found to be 2.1 mg/kg.

For the compound `C=CCN1CC[C@]23CCCC[C@H]2[C@@H](Cc2ccc(O)cc23)C1` (relative stereo), the outcome with Rhesus monkey [4] was inactive. Also, the Activity entry in the data set with Rhesus monkey [5] is recorded as “Non-toxic”. Besides, in the data set filed under Mus musculus [6], the ED50 result was “inactive”.

On to `Oc1ccc2c(c1)[C@@]13CCCC[C@H]1[C@@H](C2)CN(CC1CC1)CC3` (relative stereo), for which the outcome in the data set with Rhesus monkey [4] was inactive. Besides, the Activity result in the data set with Rhesus monkey [7] is “Non-toxic”. The same compound showed an ED50 with Mus musculus [1] of 6.2 mg/kg.

For the compound `C=CCN1CC[C@]23CCCC[C@@H]2[C@@H](Cc2ccc(O)cc23)C1` (relative stereo), the result with Rhesus monkey [4] was inactive. In addition, the Activity result with Rhesus monkey [8] is on record as “Non-toxic”. Besides, in the data set with Mus musculus [1], the 50% effective dose (ED50) amounted to 19.6 mg/kg.

For the compound `Oc1ccc2c(c1)[C@@]13CCCC[C@@H]1[C@@H](C2)CN(CC1CC1)CC3` (relative stereo), the result in the data set with Rhesus monkey [4] was inactive. Also, the Activity result in the data set with Rhesus monkey [8] is on record as “Non-toxic”; in the data set with Mus musculus [9], “Toxic”.

With `CN1CC[C@]23c4c5ccc(O)c4O[C@H]2[C@@H](O)C=C[C@H]3[C@H]1C5.Cl` [MORPHINE HYDROCHLORIDE], the 50% effective dose (ED50) with Mus musculus [1] was found to be 1.2 mg/kg.
